Laboratory results taken from ChEMBL document CHEMBL1123346, “Pyrimidinones. 3. N-substituted 6-phenylpyrimidinones and pyrimidinediones with diuretic/hypotensive and antiinflammatory activity” (J Med Chem, 1986).

Experiments:
[1] = species on record: Rattus norvegicus; assay: Diuretic activity in rats; assay type: functional, Urine
Summary of the method: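 Male rats (~160 g) fasted 24 h, water withheld 1.5 h, both withheld during test. Gavage 25 mL/kg 0.9% saline with 0.5% carboxymethylcellulose containing compound at 40 mg/kg; urine collected 5 h in metabolism cages. Two-stage test, T/C urine volume per stage; active if product of stage T/Cs ≥3.34.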

[2] = test system: Rattus norvegicus; assay: Compound was tested for inhibition of RPAR administered perorally at 100 mg/kg dose; assay type: functional; settings: route oral
Summary of the method: (§1)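 Male Wistar rats (180-200 g), 5-10/group, dosed orally (water with Tween-80 suspension) 1 h before iv sensitization with 1 mg bovine serum albumin; 24-h fasted. 60 min later subplantar challenge with 200 µg anti-BSA in left hindpaw. Paw swelling by mercury displacement plethysmography at 2 h post-challenge.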

[3] = test system: Rattus norvegicus; assay: Compound was tested for inhibition of RPAR administered perorally at 25 mg/kg dose; assay type: functional; settings: route oral; summary of the method: as §1
[4] = test system: Rattus norvegicus; assay: Compound was tested for inhibition of RPAR administered perorally at 50 mg/kg dose; assay type: functional; settings: route oral; summary of the method: as §1
[5] = test system: Rattus norvegicus; assay: Blood pressure change in rats after oral administration of 50 mg/kg dose after 24 hours; assay type: functional
Summary of the method: (§2)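 Restrained female Sprague–Dawley rats with indwelling aortic cannulas exteriorized at the nape; direct arterial pressure via transducer, mean pressure by electrical integration of phasic pressure. Readings before and 4 and 24 h after oral dosing (carboxymethylcellulose suspension, 10 mL/kg). Value is change in mean arterial pressure, averaged over two animals.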

[6] = test system: Rattus norvegicus; assay: Blood pressure change in rats after oral administration of 50 mg/kg dose after 4 hours; assay type: functional; summary of the method: as §2
[7] = Potassium salt excretion in conscious rat at the dose of 0.3 mg/kg expressed as urinary excretion in treated rats/urinary excretion in control rats; assay type: ADME, organism-based, Urine; set-up: dose 0.3 mg/kg; settings: in vivo
Summary of the method: (§3)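 Male rats (~160 g) fasted 24 h, water withheld 1.5 h; oral gavage of compound (0.3-100 mg/kg) in 25 mL/kg saline with 0.5% carboxymethylcellulose; 5 h urine collection in metabolism cages. Urine volume, Na+ and K+ (flame photometry) expressed as treated/control excretion ratio.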

[8] = Potassium salt excretion in conscious rat at the dose of 1.0 mg/kg expressed as urinary excretion in treated rats/urinary excretion in control rats; assay type: ADME, organism-based, Urine; set-up: dose 1 mg/kg; settings: in vivo; summary of the method: as §3
[9] = Potassium salt excretion in conscious rat at the dose of 10 mg/kg expressed as urinary excretion in treated rats/urinary excretion in control rats; assay type: ADME, organism-based, Urine; set-up: dose 10 mg/kg; settings: in vivo; summary of the method: as §3
[10] = Potassium salt excretion in conscious rat at the dose of 100 mg/kg expressed as urinary excretion in treated rats/urinary excretion in control rats; assay type: ADME, organism-based, Urine; set-up: dose 100 mg/kg; settings: in vivo; summary of the method: as §3
[11] = Potassium salt excretion in conscious rat at the dose of 3.0 mg/kg expressed as urinary excretion in treated rats/urinary excretion in control rats; assay type: ADME, organism-based, Urine; set-up: dose 3 mg/kg; settings: in vivo; summary of the method: as §3
[12] = Potassium salt excretion in conscious rat at the dose of 30 mg/kg expressed as urinary excretion in treated rats/urinary excretion in control rats; assay type: ADME, organism-based, Urine; set-up: dose 30 mg/kg; settings: in vivo; summary of the method: as §3
[13] = Sodium salt excretion in conscious rat at the dose of 0.3 mg/kg expressed as urinary excretion in treated rats/urinary excretion in control rats; assay type: ADME, organism-based, Urine; set-up: dose 0.3 mg/kg; settings: in vivo; summary of the method: as §3
[14] = Sodium salt excretion in conscious rat at the dose of 1.0 mg/kg expressed as urinary excretion in treated rats/urinary excretion in control rats; assay type: ADME, organism-based, Urine; set-up: dose 1 mg/kg; settings: in vivo; summary of the method: as §3
[15] = Sodium salt excretion in conscious rat at the dose of 10 mg/kg expressed as urinary excretion in treated rats/urinary excretion in control rats; assay type: ADME, organism-based, Urine; set-up: dose 10 mg/kg; settings: in vivo; summary of the method: as §3
[16] = Sodium salt excretion in conscious rat at the dose of 100 mg/kg expressed as urinary excretion in treated rats/urinary excretion in control rats; assay type: ADME, organism-based, Urine; set-up: dose 100 mg/kg; settings: in vivo; summary of the method: as §3
[17] = Sodium salt excretion in conscious rat at the dose of 3.0 mg/kg expressed as urinary excretion in treated rats/urinary excretion in control rats; assay type: ADME, organism-based, Urine; set-up: dose 3 mg/kg; settings: in vivo; summary of the method: as §3
[18] = Sodium salt excretion in conscious rat at the dose of 30 mg/kg expressed as urinary excretion in treated rats/urinary excretion in control rats; assay type: ADME, organism-based, Urine; set-up: dose 30 mg/kg; settings: in vivo; summary of the method: as §3
[19] = test system: Rattus norvegicus; assay: Compound was tested for urinary volume excretion in conscious rat at the dose of 0.3 mg/kg expressed as urinary excretion in treated rats/urinary excretion in control rats; assay type: ADME, organism-based, Urine; set-up: dose 0.3 mg/kg; settings: in vivo; summary of the method: as §3
[20] = test system: Rattus norvegicus; assay: Compound was tested for urinary volume excretion in conscious rat at the dose of 1.0 mg/kg expressed as urinary excretion in treated rats/urinary excretion in control rats; assay type: ADME, organism-based, Urine; set-up: dose 1 mg/kg; settings: in vivo; summary of the method: as §3
[21] = test system: Rattus norvegicus; assay: Compound was tested for urinary volume excretion in conscious rat at the dose of 10 mg/kg expressed as urinary excretion in treated rats/urinary excretion in control rats; assay type: ADME, organism-based, Urine; set-up: dose 10 mg/kg; settings: in vivo; summary of the method: as §3
[22] = test system: Rattus norvegicus; assay: Compound was tested for urinary volume excretion in conscious rat at the dose of 100 mg/kg expressed as urinary excretion in treated rats/urinary excretion in control rats; assay type: ADME, organism-based, Urine; set-up: dose 100 mg/kg; settings: in vivo; summary of the method: as §3
[23] = test system: Rattus norvegicus; assay: Compound was tested for urinary volume excretion in conscious rat at the dose of 3.0 mg/kg expressed as urinary excretion in treated rats/urinary excretion in control rats; assay type: ADME, organism-based, Urine; set-up: dose 3 mg/kg; settings: in vivo; summary of the method: as §3
[24] = test system: Rattus norvegicus; assay: Compound was tested for urinary volume excretion in conscious rat at the dose of 30 mg/kg expressed as urinary excretion in treated rats/urinary excretion in control rats; assay type: ADME, organism-based, Urine; set-up: dose 30 mg/kg; settings: in vivo; summary of the method: as §3
[25] = test system: Rattus norvegicus; assay: Compound was tested for blood pressure change in rats after oral administration of 50 mg/kg dose after 24 hours; assay type: functional; summary of the method: as §2
[26] = test system: Rattus norvegicus; assay: Compound was tested for blood pressure change in rats after oral administration of 50 mg/kg dose after 4 hours; assay type: functional; summary of the method: as §2

Compound | Diuretic activity [1] | K+ excretion [7] | K+ excretion [8] | K+ excretion [9] | K+ excretion [10] | K+ excretion [11] | K+ excretion [12] | Na+ excretion [13] | Na+ excretion [14] | Na+ excretion [15] | Na+ excretion [16] | Na+ excretion [17] | Na+ excretion [18] | Urinary volume [19] | Urinary volume [20] | Urinary volume [21] | Urinary volume [22] | Urinary volume [23] | Urinary volume [24] | other results
Cn1c(N)nc(-c2ccccc2)c(Br)c1=O | 5.52 | 1.1 | 1 | 1.7 | 2.2 | 1.3 | 2.2 | 1 | 1.2 | 2.1 | 2.8 | 1.3 | 2.5 | 1 | 0.9 | 2.3 | 2.8 | 1.4 | 2.5 | inhibition in vivo at 100 mg/kg [2]: 74%; inhibition in vivo at 25 mg/kg [3]: 36%; inhibition in vivo at 50 mg/kg [4]: 64%; MABP change [5]: -7 mmHg; MABP change [6]: -12 mmHg
NS(=O)(=O)c1cc2c(cc1Cl)NCNS2(=O)=O [HYDROCHLOROTHIAZIDE] | 7.18 | 1.2 | 1.6 | 1.5 | 1.7 | 1.6 | 1.5 | 1.7 | 2 | 2.4 | 2.5 | 2.1 | 2.4 | 1.9 | 2.3 | 2.4 | 2.7 | 2.2 | 2.6 | MABP change [25]: 2 mmHg; MABP change [26]: 0 mmHg
